Reference: ChEMBL document CHEMBL4130630 (J Med Chem, 2018)

Legend:
[1] = target: T1, Sodium- and chloride-dependent GABA transporter 1 (Mus musculus, UniProt P31648); assay: (§1) Inhibition of mouse GAT1 expressed in HEK293 cells assessed as reduction in [3H]GABA uptake preincubated cells with photoirradiated compound for 25 mins followed by [3H]GABA addition measured after 4 mins by liquid scintillation counting method; format: cell-based
How it was run: (§2)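 HEK293 cells stably expressing the mouse GAT subtype (about 200000 cells) preincubated with compound for 25 min at 25 °C in the dark with shaking. Then 8 nM [3H]GABA plus 32 nM unlabeled GABA (final) added for 4 min. Stopped by filtration; filter radioactivity by scintillation counting. Photoisomerized 10 mM DMSO-d6 stocks (photostationary state, Z/E ratio by 1H NMR) diluted protected from light; non-irradiated stock tested in parallel.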

[2] = Half life of thermal relaxation of compound in pH 7.4 DMSO-d6/phosphate-buffer using photoirradiated compound at 20 uM incubated in dark by UV/vis-spectroscopy; format: physicochemical; settings: pH 7.4, 20 µM
[3] = target: T1, Sodium- and chloride-dependent GABA transporter 1; assay: Inhibition of mouse GAT1 expressed in HEK293 cells assessed as reduction in [3H]GABA uptake preincubated for 25 mins followed by [3H]GABA addition measured after 4 mins by liquid scintillation counting analysis; format: cell-based; how it was run: as §2
GABA transporter 4 = target: T2, GABA transporter 4 (Mus musculus, UniProt P31650); assay: Inhibition of mouse GAT4 expressed in HEK293 cells assessed as reduction in [3H]GABA uptake preincubated for 25 mins followed by [3H]GABA addition measured after 4 mins by liquid scintillation counting analysis; format: cell-based; how it was run: as §2
T2 sequence (P31650 whole entry): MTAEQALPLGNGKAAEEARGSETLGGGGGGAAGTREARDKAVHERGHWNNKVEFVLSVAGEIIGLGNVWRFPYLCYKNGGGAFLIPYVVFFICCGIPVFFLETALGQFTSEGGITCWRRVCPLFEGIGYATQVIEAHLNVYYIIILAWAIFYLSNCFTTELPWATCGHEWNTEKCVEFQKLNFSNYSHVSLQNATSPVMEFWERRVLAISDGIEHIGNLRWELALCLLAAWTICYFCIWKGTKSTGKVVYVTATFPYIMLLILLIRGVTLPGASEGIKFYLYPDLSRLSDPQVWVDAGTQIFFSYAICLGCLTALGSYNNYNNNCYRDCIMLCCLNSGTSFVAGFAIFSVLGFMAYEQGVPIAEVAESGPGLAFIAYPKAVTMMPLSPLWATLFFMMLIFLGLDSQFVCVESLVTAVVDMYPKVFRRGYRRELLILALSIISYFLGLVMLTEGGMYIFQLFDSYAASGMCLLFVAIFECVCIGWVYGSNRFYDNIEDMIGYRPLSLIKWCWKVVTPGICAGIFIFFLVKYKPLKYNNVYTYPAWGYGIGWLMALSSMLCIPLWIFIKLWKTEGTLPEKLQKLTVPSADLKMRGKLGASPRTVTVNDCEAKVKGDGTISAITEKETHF

[4] = target: Sodium- and chloride-dependent GABA transporter 1 (Mus musculus) (UniProt P31648); assay: Inhibition of GAT1 in C57BL/6N mouse dentate gyrus granule cells assessed as induction of tonic GABAA receptor-mediated current response by measuring shift in holding current amplitude at 10 uM by Whole cell voltage-clamp method
How it was run: (§3)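 Acute 350 μm coronal dorsal hippocampal slices from mice, recovered 30 min at 34 °C then ≥30 min at room temperature in carbogenated saline (pH 7.4). Superfused at room temperature with NBQX 5 μM, APV 50 μM, CGP 55845 5 μM. Granule cell whole-cell voltage clamp at −70 mV. Compound bath-applied; activated form made by 340 nm UV for 10 min on 10 mM stock just before addition; bicuculline methiodide 20 μM.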

[5] = Half life of thermal relaxation of compound in pH 7.4 DMSO-d6/phosphate-buffer using photoirradiated compound at 25 uM incubated in dark by UV/vis-spectroscopy; format: physicochemical; settings: pH 7.4, 25 µM
[6] = Half life of thermal relaxation of compound in pH 7.4 DMSO-d6/phosphate-buffer using photoirradiated compound at 50 uM incubated in dark by UV/vis-spectroscopy; format: physicochemical; settings: pH 7.4, 50 µM
[7] = Half life of thermal relaxation of compound in DMSO-d6 using photoirradiated compound by 1H NMR method; format: physicochemical
How it was run: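 Irradiated to photostationary state as 10 mM stock in DMSO-d6 (1 mL, within 10 min); 1H NMR spectra recorded starting immediately after irradiation. Z/E fraction α from spectra plotted against time, fit to a single exponential to give half-life; 25 °C.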

[8] = target: T3, GABA transporter 4 (Mus musculus) (UniProt P31650); assay: as §1, with “GAT4” for “GAT1”, “uptake by measuring remaining [3H]GABA uptake levels” for “uptake”, “compound at 100 uM” for “compound”, “method relative to control” for “method”; format: cell-based
T3 sequence (whole entry): T2 sequence (P31650 whole entry)

[9] = target: Sodium- and chloride-dependent GABA transporter 1 (Mus musculus) (UniProt P31648); assay: (§4) Inhibition of GAT1 in C57BL/6N mouse dentate gyrus granule cells assessed as induction of tonic GABAA receptor-mediated current response by measuring shift in holding current amplitude using UV-activated compound at 10 uM by Whole cell voltage-clamp method; how it was run: as §3
[10] = target: Sodium- and chloride-dependent GABA transporter 1 (Mus musculus) (UniProt P31648); assay: as §4, with “uM in presence of GABAA receptor blocker bicuculline methiodide” for “uM”; how it was run: as §3
[11] = test system: betaine/GABA transporter BGT1, Slc6a12 (Mus musculus); assay: Inhibition of mouse GAT2 expressed in HEK293 cells assessed as reduction in [3H]GABA uptake by measuring remaining [3H]GABA uptake levels preincubated cells with photoirradiated compound at 100 uM for 25 mins followed by [3H]GABA addition measured after 4 mins by liquid scintillation counting …
[12] = test system: GABA transporter 2, Slc6a13 (Mus musculus); assay: Inhibition of mouse GAT3 expressed in HEK293 cells assessed as reduction in [3H]GABA uptake by measuring remaining [3H]GABA uptake levels preincubated cells with photoirradiated compound at 100 uM for 25 mins followed by [3H]GABA addition measured after 4 mins by liquid scintillation counting …
[13] = target: T1, Sodium- and chloride-dependent GABA transporter 1; assay: Inhibition of mouse GAT1 expressed in HEK293 cells assessed as reduction in [3H]GABA uptake; format: cell-based
[14] = Half life of thermal relaxation of compound in pH 7.4 DMSO-d6/phosphate-buffer using photoirradiated compound at 10 uM incubated in dark by UV/vis-spectroscopy; format: physicochemical; settings: pH 7.4, 10 µM
[15] = target: T1, Sodium- and chloride-dependent GABA transporter 1; assay: Inhibition of mouse GAT1 assessed as reduction in GABA uptake
[16] = target: T1, Sodium- and chloride-dependent GABA transporter 1; assay: Inhibition of mouse GAT1 assessed as reduction in GABA uptake using photoirradiated compound
How it was run: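 A 10 mM DMSO-d6 stock was irradiated to its photostationary state: 350 nm Rayonet for diphenyldiazenes, 375 nm LED for naphthylphenyldiazenes. (Z)/(E) ratio was checked by 1H NMR, and dilutions were made protected from light. mGAT1-HEK293 cells were preincubated 25 min at 25 °C in the dark, then given 4 min uptake of 8 nM [3H]GABA plus 32 nM GABA. Filtration and scintillation counting gave pIC50.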

IC50 [1] [µM] | IC50 [3] [µM] | SMILES | other results
4.07 | – | O=C(O)C1CCCN(CCCC#Cc2cccc(N=Nc3ccccc3)c2)C1 (mixture of isomers) | t1/2 [2]: 360 h
– | 22.4 | O=C(O)[C@@H]1CCCN(CCC#Cc2cccc(/N=N/c3ccccc3)c2)C1 | IC50 (GABA transporter 4): 10 to 100 µM; Activity [4]: -0.22 pA
– | 14.5 | O=C(O)C1CCCN(CCCC#Cc2cccc(/N=N/c3ccccc3)c2)C1 (stereo unspecified) | –
– | 3.02 | O=C(O)C1CCCN(CCCC#Cc2ccc(/N=N/c3cccc4ccccc34)cc2)C1 (stereo unspecified) | –
1.45 | – | O=C(O)[C@@H]1CCCN(CCC#Cc2ccc(N=Nc3ccccc3)cc2)C1 (mixture of isomers) | –
0.891 | – | O=C(O)C1CCCN(CCC#Cc2cccc(N=Nc3ccccc3)c2)C1 (mixture of isomers) | t1/2 [6]: 528 h; t1/2 [7]: 360 h
0.417 | – | O=C(O)[C@@H]1CCCN(CCC#Cc2cccc(N=Nc3ccccc3)c2)C1 (mixture of isomers) | Activity [8]: 57%; Activity [9]: -25.3 pA; Activity [10]: -1.84 pA; Activity [11]: 76%; Activity [12]: 60%
2.57 | – | O=C(O)C1CCCN(CCC#Cc2ccc(N=Nc3ccccc3)cc2)C1 (mixture of isomers) | t1/2 [5]: 115 h
25.7 | – | O=C(O)C1CCCN(CCCC#Cc2ccc(N=Nc3ccccc3)cc2)C1 (mixture of isomers) | t1/2 [5]: 163 h
4.9 | – | O=C(O)C1CCCN(CCCC#Cc2ccc(N=Nc3cccc4ccccc34)cc2)C1 (mixture of isomers) | t1/2 [14]: 4.3 h
– | 0.417 | O=C(O)[C@@H]1CCCN(CCC#Cc2ccc(/N=N/c3ccccc3)cc2)C1 | IC50 (GABA transporter 4): 10 to 100 µM
– | 7.59 | O=C(O)C1CCCN(CCCC#Cc2ccc(/N=N/c3ccccc3)cc2)C1 (stereo unspecified) | –
– | 32.4 | O=C(O)C1CCCN(CCC#Cc2cccc(/N=N/c3ccccc3)c2)C1 (stereo unspecified) | –
– | 0.646 | O=C(O)C1CCCN(CCC#Cc2ccc(/N=N/c3ccccc3)cc2)C1 (stereo unspecified) | –

Continued, compound first:

SMILES | IC50 [1] [µM] | IC50 [3] [µM] | other results
O=C(O)C1CCCN(CCC/C=C/c2cccc(/N=N/c3cccc4ccccc34)c2)C1 (stereo unspecified) | – | 19.5 | –
O=C(O)C1CCCN(CCC/C=C/c2ccc(/N=N/c3cccc4ccccc34)cc2)C1 (stereo unspecified) | – | 6.46 | –
O=C(O)C1CCCN(CCCC#Cc2cccc(N=Nc3cccc4ccccc34)c2)C1 (mixture of isomers) | 13.8 | – | t1/2 [2]: 43.2 h
O=C(O)C1CCCN(CCC=Cc2cccc(N=Nc3ccccc3)c2)C1 (mixture of isomers) | 4.79 | – | t1/2 [5]: 312 h
O=C(O)C1CCCN(CCC=Cc2cccc(N=Nc3cccc4ccccc34)c2)C1 (mixture of isomers) | 5.89 | – | t1/2 [2]: 22 h
O=C(O)[C@@H]1CCCN(CCC#Cc2ccc(N=Nc3cccc4ccccc34)cc2)C1 (mixture of isomers) | 0.182 | – | –
O=C(O)C1CCCN(CCC#Cc2cccc(N=Nc3cccc4ccccc34)c2)C1 (mixture of isomers) | 1.95 | – | t1/2 [2]: 18 h
O=C(O)C1CCCN(CC/C=C/c2cccc(/N=N/c3ccccc3)c2)C1 (stereo unspecified) | – | 38 | –
O=C(O)C1CCCN(CC/C=C/c2ccccc2-c2ccccc2)C1 (stereo unspecified) | – | – | IC50 [13]: 0.162 µM
O=C(O)C1CCCN(CC/C=C/c2ccc(/N=N/c3cccc4ccccc34)cc2)C1 (stereo unspecified) | – | 8.71 | –
O=C(O)C1CCCN(CCCC=Cc2cccc(N=Nc3ccccc3)c2)C1 (mixture of isomers) | 25.1 | – | t1/2 [2]: 288 h
O=C(O)C1CCCN(CCC#Cc2cccc(/N=N/c3cccc4ccccc34)c2)C1 (stereo unspecified) | – | 6.46 | –
O=C(O)[C@@H]1CCCN(CCC#Cc2cccc(/N=N/c3cccc4ccccc34)c2)C1 | – | 4.27 | IC50 (GABA transporter 4): 10 to 100 µM
O=C(O)C1CCCN(CCC=Cc2ccc(N=Nc3cccc4ccccc34)cc2)C1 (mixture of isomers) | 7.41 | – | t1/2 [14]: 1.2 h
O=C(O)C1CCCN(CCCC=Cc2ccc(N=Nc3cccc4ccccc34)cc2)C1 (mixture of isomers) | 6.17 | – | t1/2 [14]: 1.5 h
O=C(O)C1CCCN(CCC#Cc2ccccc2-c2ccccc2)C1 (stereo unspecified) | – | – | IC50 [13]: 0.1 µM
O=C(O)C1CCCN(CCCC=Cc2cccc(N=Nc3cccc4ccccc34)c2)C1 (mixture of isomers) | 10 | – | t1/2 [2]: 11 h
O=C(O)C1CCCN(CCC#Cc2ccc(N=Nc3cccc4ccccc34)cc2)C1 (mixture of isomers) | 0.229 | – | t1/2 [14]: 3.4 h
O=C(O)C1CCCN(CC/C=C/c2cccc(/N=N/c3cccc4ccccc34)c2)C1 (stereo unspecified) | – | 12.3 | –
O=C(O)C1CCCN(CCC#Cc2ccc(/N=N/c3cccc4ccccc34)cc2)C1 (stereo unspecified) | – | 0.126 | –
O=C(O)[C@@H]1CCCN(CCOCCc2cccc(N=Nc3cccc4ccccc34)c2)C1 (mixture of isomers) | – | – | IC50 [15]: 0.407 µM; IC50 [16]: 1.66 µM
O=C(O)C1CCCN(CCCC=Cc2ccc(N=Nc3ccccc3)cc2)C1 (mixture of isomers) | 23.4 | – | t1/2 [6]: 45.6 h
O=C(O)[C@@H]1CCCN(CCC#Cc2ccc(/N=N/c3cccc4ccccc34)cc2)C1 | – | 0.0977 | IC50 (GABA transporter 4): 10 to 100 µM
O=C(O)C1CCCN(CC/C=C/c2ccc(/N=N/c3ccccc3)cc2)C1 (stereo unspecified) | – | 10 | –
O=C(O)C1CCCN(CCC/C=C/c2ccc(/N=N/c3ccccc3)cc2)C1 (stereo unspecified) | – | 5.75 | –
O=C(O)C1CCCN(CCC=Cc2ccc(N=Nc3ccccc3)cc2)C1 (mixture of isomers) | 37.2 | – | t1/2 [6]: 26.4 h
O=C(O)[C@@H]1CCCN(CCC#Cc2cccc(N=Nc3cccc4ccccc34)c2)C1 (mixture of isomers) | 1 | – | –
O=C(O)C1CCCN(CCC/C=C/c2cccc(/N=N/c3ccccc3)c2)C1 (stereo unspecified) | – | 38 | –
O=C(O)C1CCCN(CCCC#Cc2cccc(/N=N/c3cccc4ccccc34)c2)C1 (stereo unspecified) | – | 12.3 | –
